Results reported in ChEMBL document CHEMBL1153575, “Synthesis and in vitro anticancer activity of 2,4-azolidinedione-acetic acids derivatives” (2009).

Tests used:
Format in all cases: functional
NCI-H460 = test: Cytotoxicity against human NCI-H460 cells assessed as cell growth at 100 uM after 48 hrs by sulforhodamine B assay; details: NCI-H460, 48 h, read-out: Activity
Method in brief: (§1)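 Primary one-dose screen on a three-line panel (MCF7 breast, NCI-H460 lung, SF-268 CNS) at 10^-4 M. Cells were preincubated 24–48 h before a single addition of the agent, followed by 48 h incubation. Endpoint was SRB protein staining, reported as percent growth versus untreated controls.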

MCF7 = test: Cytotoxicity against human MCF7 cells assessed as cell growth at 100 uM after 48 hrs by sulforhodamine B assay; details: MCF7, 48 h, read-out: Activity; method in brief: as §1
SF-268 [1] = test: Cytotoxicity against human SF268 cells assessed as cell growth at 100 uM after 48 hrs by sulforhodamine B assay; details: SF-268, 48 h, read-out: Activity; method in brief: as §1
MDA-MB-231 = test: Growth inhibition of human MDA-MB-231 cells after 48 hrs by sulforhodamine B assay; details: MDA-MB-231, 48 h; for TGI: read-out: pTGI (converted)
Method in brief: (§2)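 Five-concentration assay in about 60 human tumour lines, using 10-fold dilutions from 10^-4 to 10^-8 M with 48 h continuous exposure and an SRB protein endpoint. Percent growth at each level comes from time-zero, untreated-control and treated absorbances. GI50 is 50% lower net protein increase than control. Values beyond the tested range are given as greater or less than the extreme concentration.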

[2] = Growth inhibition of human Hs 578T cells after 48 hrs by sulforhodamine B assay; details: for CC50: read-out: pLC50 (the source's name) (converted); for TGI: read-out: pTGI (converted); method in brief: as §2
SR = test: Growth inhibition of human SR cells after 48 hrs by sulforhodamine B assay; details: for TGI: read-out: pTGI (converted); method in brief: as §2
NCI-H23 = test: Growth inhibition of human NCI-H23 cells after 48 hrs by sulforhodamine B assay; details: NCI-H23, 48 h; method in brief: as §2
A498 = test: Growth inhibition of human A498 cells after 48 hrs by sulforhodamine B assay; details: A498, 48 h; method in brief: as §2
CCRF-CEM = test: Growth inhibition of human CCRF-CEM cells after 48 hrs by sulforhodamine B assay; method in brief: as §2
MOLT-4 = test: Growth inhibition of human MOLT4 cells after 48 hrs by sulforhodamine B assay; details: MOLT-4, 48 h; method in brief: as §2
RPMI-8226 = test: Growth inhibition of human RPMI8226 cells after 48 hrs by sulforhodamine B assay; details: RPMI-8226, 48 h; method in brief: as §2
HOP-62 = test: Growth inhibition of human HOP62 cells after 48 hrs by sulforhodamine B assay; details: HOP-62, 48 h; method in brief: as §2
HOP-92 = test: Growth inhibition of human HOP92 cells after 48 hrs by sulforhodamine B assay; details: HOP-92, 48 h; method in brief: as §2
NCI-H226 = test: Growth inhibition of human NCI-H226 cells after 48 hrs by sulforhodamine B assay; details: NCI-H226, 48 h; method in brief: as §2
SN12C = test: Growth inhibition of human SN12C cells after 48 hrs by sulforhodamine B assay; method in brief: as §2
HL-60(TB) = test: Growth inhibition of human HL-60(TB) cells after 48 hrs by sulforhodamine B assay; details: HL-60, 48 h
Method in brief: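 Cells inoculated and preincubated 24–48 h in microtiter plates, then exposed continuously for 48 h to five 10-fold dilutions from 10^-4 to 10^-8 M. End point by sulforhodamine B protein staining, read spectrophotometrically against untreated controls and time-zero absorbance. Percent growth computed per concentration; GI50 taken where [(Ti−Tz)/(C−Tz)]×100 = 50, expressed as log molar value.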

SF-268 [3] = test: Growth inhibition of human SF268 cells after 48 hrs by sulforhodamine B assay; details: SF-268, 48 h; method in brief: as §2
SF-539 = test: Growth inhibition of human SF539 cells after 48 hrs by sulforhodamine B assay; details: SF-539, 48 h; method in brief: as §2
SNB- = test: Growth inhibition of human SNB cells after 48 hrs by sulforhodamine B assay; method in brief: as §2
U-251 = test: Growth inhibition of human U251 cells after 48 hrs by sulforhodamine B assay; details: U-251, 48 h; method in brief: as §2
LOX IMVI = test: Growth inhibition of human LOXIMVI cells after 48 hrs by sulforhodamine B assay; method in brief: as §2
OVCAR-4 = test: Growth inhibition of human OVCAR4 cells after 48 hrs by sulforhodamine B assay; details: OVCAR-4, 48 h; method in brief: as §2
SK-OV-3 = test: Growth inhibition of human SKOV3 cells after 48 hrs by sulforhodamine B assay; details: SK-OV-3, 48 h; method in brief: as §2
TK-10 = test: Growth inhibition of human TK10 cells after 48 hrs by sulforhodamine B assay; details: TK-10, 48 h; method in brief: as §2
PC-3 = test: Growth inhibition of human PC3 cells after 48 hrs by sulforhodamine B assay; details: PC-3, 48 h; method in brief: as §2
[4] = read-out: pLC50 (the source's name) (converted)

## O=C(CN1C(=O)N/C(=C\C=C\c2ccccc2)C1=O)Nc1ccc(Cl)cc1
NCI-H460
  growth at 100 µM: 17%
MCF7
  growth at 100 µM: 7%
SF-268 [1]
  growth at 100 µM: 39%
MDA-MB-231
  GI50: 26.3 µM
  LC50: > 100 µM
  TGI: > 100 µM
[2]
  GI50: 21.9 µM
  CC50: > 100 µM
  TGI: 52.5 µM
SR
  GI50: 33.9 µM
  LC50: > 100 µM
  TGI: > 100 µM
NCI-H23
  GI50: 31.6 µM
  LC50: > 100 µM
NCI-H23; read-out: pTGI (converted)
  TGI: > 100 µM
A498
  GI50: 17.8 µM
A498; [4]
  CC50: 77.6 µM
A498; read-out: pTGI (converted)
  TGI: 37.2 µM

## O=C(CN1C(=O)N/C(=C\c2ccc(Cl)cc2)C1=O)Nc1ccc(Cl)cc1
CCRF-CEM
  GI50: 14.8 µM
  LC50: 67.6 µM
CCRF-CEM; read-out: pTGI (converted)
  TGI: 31.6 µM
MOLT-4
  GI50: 11 µM
MOLT-4; [4]
  CC50: 72.4 µM
MOLT-4; read-out: pTGI (converted)
  TGI: 28.2 µM
RPMI-8226
  GI50: 20.9 µM
  LC50: > 100 µM
RPMI-8226; read-out: pTGI (converted)
  TGI: 67.6 µM
HOP-62
  GI50: 15.1 µM
  LC50: > 100 µM
HOP-62; read-out: pTGI (converted)
  TGI: 43.7 µM
HOP-92
  GI50: 17.4 µM
  LC50: > 100 µM
HOP-92; read-out: pTGI (converted)
  TGI: 50.1 µM
NCI-H226
  GI50: 15.8 µM
NCI-H226; [4]
  CC50: > 100 µM
NCI-H226; read-out: pTGI (converted)
  TGI: 44.7 µM
SN12C
  GI50: 17 µM
  LC50: > 100 µM
SN12C; read-out: pTGI (converted)
  TGI: 47.9 µM
MDA-MB-231
  GI50: 16.2 µM
  LC50: > 100 µM
  TGI: 42.7 µM
[2]
  GI50: 10.7 µM
  CC50: > 100 µM
  TGI: 38 µM
HL-60(TB)
  GI50: 19.5 µM
HL-60(TB); [4]
  CC50: > 100 µM
HL-60(TB); read-out: pTGI (converted)
  TGI: 46.8 µM
SR
  GI50: 7.08 µM
  LC50: > 100 µM
  TGI: 67.6 µM
SF-268 [3]
  GI50: 10.5 µM
SF-268 [3]; [4]
  CC50: 85.1 µM
SF-268 [3]; read-out: pTGI (converted)
  TGI: 29.5 µM
SF-539
  GI50: 16.6 µM
SF-539; [4]
  CC50: 89.1 µM
SF-539; read-out: pTGI (converted)
  TGI: 38.9 µM
SNB-
  GI50: 13.2 µM
SNB-; [4]
  CC50: > 100 µM
SNB-; read-out: pTGI (converted)
  TGI: 36.3 µM
U-251
  GI50: 14.8 µM
  LC50: 60.3 µM
U-251; read-out: pTGI (converted)
  TGI: 29.5 µM
LOX IMVI
  GI50: 15.5 µM
LOX IMVI; [4]
  CC50: 66.1 µM
LOX IMVI; read-out: pTGI (converted)
  TGI: 32.4 µM
OVCAR-4
  GI50: 13.2 µM
OVCAR-4; [4]
  CC50: > 100 µM
OVCAR-4; read-out: pTGI (converted)
  TGI: 64.6 µM
SK-OV-3
  GI50: 19.5 µM
  LC50: > 100 µM
SK-OV-3; read-out: pTGI (converted)
  TGI: 51.3 µM
TK-10
  GI50: 17 µM
TK-10; [4]
  CC50: > 100 µM
TK-10; read-out: pTGI (converted)
  TGI: 42.7 µM
PC-3
  GI50: 18.6 µM
PC-3; [4]
  CC50: > 100 µM
PC-3; read-out: pTGI (converted)
  TGI: 46.8 µM
